In brackets after ≈: the same amount, converted by molar mass.
Legend:
[1] = biological target: Voltage-dependent T-type calcium channel subunit alpha-1H (Homo sapiens, UniProt O95180); assay: Inhibition of recombinant T-type calcium channel Cav3.2 (unknown origin) expressed in HEK293 cells assessed as inhibition of CaCl2-induced calcium influx preincubated for 3 mins prior CaCl2 addition by Fluo-4-AM dye-based FLIPR assay; type: cell-based
Procedure, shortened: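 HEK293 cells stably expressing Cav3.2, plated overnight at 37°C, loaded 1 h at 37°C with 3 µM Fluo-4-AM in HBSS/Hepes pH 7.4, then washed. Compound in TEAC buffer (100 mM tetraethylammonium chloride, pH 7.2), 3-fold series from 10 µM to 0.05 nM, 3 min before CaCl2 to a final 10 mM. IC50 fitted sigmoidally to the fluorescence AUC against vehicle signal; mean of at least two independent experiments.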

[2] = biological target: Voltage-dependent L-type calcium channel subunit alpha-1C (Homo sapiens, UniProt Q13936); assay: Inhibition of recombinant […] calcium channel Cav1.2 (unknown origin) expressed in HEK293 cells assessed as inhibition of Kcl-induced calcium influx preincubated for 3 mins prior CaCl2 addition by Fluo-4-AM dye-based FLIPR assay; type: cell-based
Procedure, shortened: (§1)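 HEK293 cells stably expressing the channel, seeded overnight and loaded 1 h at 37°C with 3 µM Fluo-4-AM. Compounds given as a 3-fold dilution series from 10 µM to 0.05 nM and incubated 3 min. For T-type channels, dilutions in TEAC buffer and stimulation with 10 mM final CaCl2. For Cav1.2, dilutions in assay buffer and stimulation with 20 mM final KCl. IC50 from area under the fluorescence trace against vehicle; mean of at least two experiments.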

[3] = Aqueous solubility of the compound at pH 4 by UV-HPLC method; type: physicochemical
Procedure, shortened: (§2)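 Compound dispensed from a 10 mM DMSO stock and the solvent evaporated. Residue stirred 24 h at room temperature in buffer: citrate (55 mM) pH 4.0 or phosphate (67 mM) pH 7.0. Mixture filtered by centrifugation. Filtrate concentration measured by HPLC-UV against calibration solutions.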

[4] = Aqueous solubility of the compound at pH 7 by UV-HPLC method; type: physicochemical; procedure, shortened: as §2
[5] = biological target: Voltage-dependent T-type calcium channel subunit alpha-1I (Homo sapiens, UniProt Q9P0X4); assay: Inhibition of T-type calcium channel Cav3.3 (unknown origin) expressed in HEK293 cells assessed as calcium influx by Fluo-4-AM dye-based FLIPR assay; type: cell-based; procedure, shortened: as §1
[6] = biological target: Voltage-dependent T-type calcium channel subunit alpha-1G (Homo sapiens, UniProt O43497); assay: Inhibition of T-type calcium channel Cav3.1 (unknown origin) expressed in HEK293 cells assessed as calcium influx by Fluo-4-AM dye-based FLIPR assay; type: cell-based; procedure, shortened: as §1
[7] = biological target: Voltage-gated inwardly rectifying potassium channel KCNH2 (Homo sapiens, UniProt Q12809); assay: Inhibition of human ERG expressed in CHO cells assessed as potassium tail current measured at -40 mV holding potential after 3 mins by QPatch clamp assay; type: cell-based
Procedure, shortened: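 CHO cells stably expressing hERG, automated QPatch recording. 500-ms depolarization to +20 mV from a holding potential of -80 mV. K+ tail current measured at -40 mV. Effect read 3 min after application.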

MDR1 [8] = assay: Apparent permeability across apical to basolateral side in MDCK cells expressing MDR1 (unknown origin) at 1 uM; type: ADME, cell-based, Canis lupus familiaris; conditions: dog
Procedure, shortened: (§3)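 MDR1-transfected MDCK cell monolayers. Compound tested at 1 µM. Apparent permeability measured in both directions, apical to basolateral and basolateral to apical. Efflux ratio taken from the two directional permeabilities.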

MDR1 [9] = assay: Apparent permeability across basolateral to apical side in MDCK cells expressing MDR1 (unknown origin) at 1 uM; type: ADME, cell-based, Canis lupus familiaris; conditions: dog; procedure, shortened: as §3
MDR1 [10] = assay: Efflux ratio of permeability in MDCK cells expressing MDR1 (unknown origin); type: ADME, cell-based, Canis lupus familiaris; conditions: dog; procedure, shortened: as §3

Chain of Voltage-dependent L-type calcium channel subunit alpha-1C (Q13936 whole entry): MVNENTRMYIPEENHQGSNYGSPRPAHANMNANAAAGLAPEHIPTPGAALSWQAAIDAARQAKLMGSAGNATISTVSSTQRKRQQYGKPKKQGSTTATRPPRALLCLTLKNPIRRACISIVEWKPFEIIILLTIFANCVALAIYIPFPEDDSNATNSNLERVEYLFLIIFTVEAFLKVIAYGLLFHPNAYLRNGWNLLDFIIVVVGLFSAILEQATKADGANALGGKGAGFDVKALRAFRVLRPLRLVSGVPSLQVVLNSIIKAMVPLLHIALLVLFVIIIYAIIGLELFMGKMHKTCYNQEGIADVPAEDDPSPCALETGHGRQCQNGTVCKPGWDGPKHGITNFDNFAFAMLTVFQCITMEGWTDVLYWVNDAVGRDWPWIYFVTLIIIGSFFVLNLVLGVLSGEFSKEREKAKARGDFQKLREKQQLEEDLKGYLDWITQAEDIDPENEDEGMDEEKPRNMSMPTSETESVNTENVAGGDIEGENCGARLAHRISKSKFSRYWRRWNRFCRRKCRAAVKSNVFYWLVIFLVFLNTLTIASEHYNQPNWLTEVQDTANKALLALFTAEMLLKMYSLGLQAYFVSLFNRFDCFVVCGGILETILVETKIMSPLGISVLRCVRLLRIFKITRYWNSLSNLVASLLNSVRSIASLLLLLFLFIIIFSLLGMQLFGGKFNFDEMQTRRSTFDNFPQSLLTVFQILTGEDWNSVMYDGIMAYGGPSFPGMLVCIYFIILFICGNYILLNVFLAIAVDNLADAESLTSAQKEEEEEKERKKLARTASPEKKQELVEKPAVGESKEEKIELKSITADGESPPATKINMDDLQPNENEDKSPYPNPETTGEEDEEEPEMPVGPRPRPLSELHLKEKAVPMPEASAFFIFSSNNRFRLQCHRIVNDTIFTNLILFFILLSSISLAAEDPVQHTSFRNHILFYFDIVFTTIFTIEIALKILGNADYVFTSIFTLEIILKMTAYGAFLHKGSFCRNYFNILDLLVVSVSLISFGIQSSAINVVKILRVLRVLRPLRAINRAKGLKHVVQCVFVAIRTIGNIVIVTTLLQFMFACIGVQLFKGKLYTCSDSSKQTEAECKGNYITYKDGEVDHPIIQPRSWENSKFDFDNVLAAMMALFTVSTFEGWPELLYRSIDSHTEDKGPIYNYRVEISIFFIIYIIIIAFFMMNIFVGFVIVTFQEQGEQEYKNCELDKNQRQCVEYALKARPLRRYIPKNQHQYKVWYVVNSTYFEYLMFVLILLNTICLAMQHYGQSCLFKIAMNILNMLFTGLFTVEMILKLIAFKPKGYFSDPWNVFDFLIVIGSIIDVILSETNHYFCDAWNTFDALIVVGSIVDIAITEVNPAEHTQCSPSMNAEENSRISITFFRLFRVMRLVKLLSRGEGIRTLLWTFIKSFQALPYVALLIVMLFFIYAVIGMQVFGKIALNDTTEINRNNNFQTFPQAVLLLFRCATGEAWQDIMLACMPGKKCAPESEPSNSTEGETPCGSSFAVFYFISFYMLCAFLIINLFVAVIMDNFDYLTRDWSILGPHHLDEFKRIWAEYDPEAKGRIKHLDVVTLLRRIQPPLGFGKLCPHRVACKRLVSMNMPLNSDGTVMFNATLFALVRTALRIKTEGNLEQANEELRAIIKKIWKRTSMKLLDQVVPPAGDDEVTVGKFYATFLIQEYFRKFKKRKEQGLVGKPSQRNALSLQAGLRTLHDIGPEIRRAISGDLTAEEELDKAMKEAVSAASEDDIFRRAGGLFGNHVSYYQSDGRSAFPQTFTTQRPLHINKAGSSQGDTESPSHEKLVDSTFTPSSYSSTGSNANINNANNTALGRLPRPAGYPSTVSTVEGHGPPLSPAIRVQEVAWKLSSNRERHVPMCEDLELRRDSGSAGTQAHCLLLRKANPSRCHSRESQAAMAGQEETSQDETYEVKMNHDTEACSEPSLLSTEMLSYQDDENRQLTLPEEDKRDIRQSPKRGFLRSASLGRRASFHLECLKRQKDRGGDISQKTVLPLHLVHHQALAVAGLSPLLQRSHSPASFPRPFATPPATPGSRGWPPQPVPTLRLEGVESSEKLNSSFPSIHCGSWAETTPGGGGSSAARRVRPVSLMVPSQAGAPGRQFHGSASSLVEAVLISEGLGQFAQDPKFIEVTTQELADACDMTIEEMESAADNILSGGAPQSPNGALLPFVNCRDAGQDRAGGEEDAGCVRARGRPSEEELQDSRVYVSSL
Chain of Voltage-dependent T-type calcium channel subunit alpha-1H (O95180 whole entry): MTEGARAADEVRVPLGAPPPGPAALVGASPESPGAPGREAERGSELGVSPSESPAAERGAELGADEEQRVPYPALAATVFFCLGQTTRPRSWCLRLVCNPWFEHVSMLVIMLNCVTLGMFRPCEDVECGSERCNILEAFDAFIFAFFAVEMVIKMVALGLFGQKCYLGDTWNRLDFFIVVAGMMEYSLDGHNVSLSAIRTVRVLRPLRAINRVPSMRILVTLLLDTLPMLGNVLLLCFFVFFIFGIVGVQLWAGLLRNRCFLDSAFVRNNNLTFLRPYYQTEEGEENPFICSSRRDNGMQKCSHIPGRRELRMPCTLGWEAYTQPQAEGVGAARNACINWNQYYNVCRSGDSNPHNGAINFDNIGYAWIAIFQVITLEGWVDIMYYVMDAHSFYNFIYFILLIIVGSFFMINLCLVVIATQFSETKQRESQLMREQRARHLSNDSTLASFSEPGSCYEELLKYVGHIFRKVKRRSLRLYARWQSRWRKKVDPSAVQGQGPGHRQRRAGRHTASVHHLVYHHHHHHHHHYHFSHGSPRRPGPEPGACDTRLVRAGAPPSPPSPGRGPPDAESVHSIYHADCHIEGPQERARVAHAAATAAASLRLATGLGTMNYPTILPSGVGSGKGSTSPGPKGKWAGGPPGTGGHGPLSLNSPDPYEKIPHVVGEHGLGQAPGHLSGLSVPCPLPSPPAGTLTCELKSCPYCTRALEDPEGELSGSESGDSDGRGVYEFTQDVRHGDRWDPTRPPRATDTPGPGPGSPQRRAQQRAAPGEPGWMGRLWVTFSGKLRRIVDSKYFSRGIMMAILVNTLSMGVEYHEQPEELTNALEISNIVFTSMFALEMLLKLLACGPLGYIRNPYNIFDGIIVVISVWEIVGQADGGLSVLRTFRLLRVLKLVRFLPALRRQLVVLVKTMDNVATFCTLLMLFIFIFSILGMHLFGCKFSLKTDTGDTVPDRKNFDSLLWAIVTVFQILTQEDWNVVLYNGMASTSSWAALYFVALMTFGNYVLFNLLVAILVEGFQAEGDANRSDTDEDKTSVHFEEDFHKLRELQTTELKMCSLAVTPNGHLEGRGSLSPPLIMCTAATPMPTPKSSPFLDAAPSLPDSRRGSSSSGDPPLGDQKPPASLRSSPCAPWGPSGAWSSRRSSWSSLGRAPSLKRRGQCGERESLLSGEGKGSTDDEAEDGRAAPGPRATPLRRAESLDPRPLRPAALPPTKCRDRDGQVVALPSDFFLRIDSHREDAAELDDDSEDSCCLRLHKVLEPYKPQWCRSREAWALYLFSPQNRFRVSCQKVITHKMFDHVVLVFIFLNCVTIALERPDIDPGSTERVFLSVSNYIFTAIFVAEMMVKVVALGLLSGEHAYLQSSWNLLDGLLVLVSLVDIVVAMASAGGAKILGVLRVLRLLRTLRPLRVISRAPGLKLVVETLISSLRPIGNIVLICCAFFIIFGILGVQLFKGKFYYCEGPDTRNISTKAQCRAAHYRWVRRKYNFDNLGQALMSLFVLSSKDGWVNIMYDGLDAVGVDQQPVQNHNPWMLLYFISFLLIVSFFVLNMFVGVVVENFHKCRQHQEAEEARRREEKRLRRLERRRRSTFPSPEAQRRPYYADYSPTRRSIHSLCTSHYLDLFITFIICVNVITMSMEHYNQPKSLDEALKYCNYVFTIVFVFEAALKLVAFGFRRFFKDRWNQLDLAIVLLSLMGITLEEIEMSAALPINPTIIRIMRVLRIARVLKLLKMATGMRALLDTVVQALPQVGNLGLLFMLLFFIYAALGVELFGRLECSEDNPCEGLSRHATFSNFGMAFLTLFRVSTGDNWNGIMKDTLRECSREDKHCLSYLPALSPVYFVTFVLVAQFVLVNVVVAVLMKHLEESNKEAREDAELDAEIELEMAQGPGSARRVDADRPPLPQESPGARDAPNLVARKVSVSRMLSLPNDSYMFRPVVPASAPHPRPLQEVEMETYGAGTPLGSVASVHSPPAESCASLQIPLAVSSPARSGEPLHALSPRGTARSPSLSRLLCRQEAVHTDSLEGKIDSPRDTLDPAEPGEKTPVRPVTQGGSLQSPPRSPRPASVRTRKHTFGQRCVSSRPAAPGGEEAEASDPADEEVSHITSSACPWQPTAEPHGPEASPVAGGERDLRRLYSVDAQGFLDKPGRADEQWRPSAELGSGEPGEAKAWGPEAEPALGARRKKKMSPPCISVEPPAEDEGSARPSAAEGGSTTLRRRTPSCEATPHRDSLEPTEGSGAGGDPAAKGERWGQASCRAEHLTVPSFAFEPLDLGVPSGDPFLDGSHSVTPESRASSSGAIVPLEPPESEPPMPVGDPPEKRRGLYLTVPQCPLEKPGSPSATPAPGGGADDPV

With `O=C(Nc1ccc(F)cc1)N1N=C(c2cc[n+]([O-])cc2)CC1c1ccc(F)cc1` (stereo not given) the IC50 [1] was 110 nM and the IC50 [2] was > 10000 nM.

Compound `O=C(NC1CCCCC1)N1N=C(c2ccc(Br)cc2)CC1c1ccc(F)cc1` (stereo not given) has an IC50 [1] of 316 nM and an IC50 [2] of 1340 nM.

With `Fc1ccc(NC(=S)N2N=C(c3ccc(Br)cc3)CC2c2ccc(F)cc2)cc1` (stereo not given) the IC50 [1] was 281 nM and the IC50 [2] was > 10000 nM.

Compound `COc1ccc([C@]2(CCO)CC(c3cccnc3)=NN2C(=O)Nc2ccc(Br)cc2)cc1` has an IC50 [1] of 33 nM and an IC50 [2] of 4800 nM.

Work on `O=C(Nc1ccncc1)N1N=C(c2ccccc2)CC1c1ccc(F)cc1` (stereo not given) yielded an IC50 [1] of 202 nM and an IC50 [2] of 3090 nM.

With `Cc1ccc(C2(CCN3CCN(C)CC3)CC(c3ccccc3)=NN2C(=O)Nc2ccc(F)cc2)cc1` (stereo not given) the IC50 [1] was 690 nM, the IC50 [2] was 3600 nM and the solubility [3] was 477 µg/mL (≈ 955 µM). The solubility [4] was 158 µg/mL (≈ 316 µM).

Work on `CC1CC(c2ccccc2)=NN1C(=O)Nc1ccc(F)cc1` (stereo not given) yielded an IC50 [1] of 410 nM and an IC50 [2] of 3900 nM.

In the case of `O=C(Nc1ccccc1F)N1N=C(c2ccc(Br)cc2)CC1c1ccc(F)cc1` (stereo not given), the IC50 [1] is reported as > 10000 nM, the IC50 [2] is reported as > 10000 nM and the solubility [3] is reported as < 1 µg/mL. The solubility [4] was < 1 µg/mL.

In the case of `Cc1ccc(C2(CCN3CCOCC3)CC(c3ccccc3)=NN2C(=O)Nc2ccc(F)cc2)cc1` (stereo not given), the IC50 [1] is reported as 430 nM, the IC50 [2] is reported as 5900 nM and the solubility [3] is reported as 371 µg/mL (≈ 762 µM). The solubility [4] was 1 µg/mL (≈ 2.06 µM).

For `COCC1(c2ccc(C)cc2)CC(c2ccccc2)=NN1C(=O)Nc1ccc(F)cc1` (stereo not given), the IC50 [1] was 350 nM and the IC50 [2] was > 10000 nM.

Work on `O=C(Nc1ccc(F)cc1)N1N=C(c2ccccc2)CC1(CO)c1ccc(F)cc1` (stereo not given) yielded an IC50 [1] of 70 nM, an IC50 [2] of 2650 nM and a solubility [4] of 2 µg/mL (≈ 4.91 µM).

`CC(C)(C)NC(=O)CN1CCC(CNC(=O)c2cc(F)cc(Cl)c2)CC1` [ULIXACALTAMIDE] gave an IC50 [5] of 86 nM, an IC50 [1] of 73 nM and an IC50 [6] of 37 nM.

With `O=C(Nc1ccc(F)cc1)N1N=C(c2ccc(Br)cc2)CC1c1ccc(F)cc1` (stereo not given) the IC50 [1] was 16 nM, the IC50 [2] was > 10000 nM and the solubility [3] was < 1 µg/mL.

For `CC1=NN(C(=O)Nc2ccc(F)cc2)C(c2ccc(F)cc2)C1` (stereo not given), the IC50 [1] was 900 nM and the IC50 [2] was > 10000 nM.

For `O=C(c1ccccc1)N1N=C(c2ccc(Br)cc2)CC1c1ccc(F)cc1` (stereo not given), the IC50 [1] was 5390 nM and the IC50 [2] was > 10000 nM.

For `CS(=O)(=O)c1ccc(C2CC(c3ccccc3)=NN2C(=O)Nc2ccc(F)cc2)cc1` (stereo not given), the IC50 [1] was 40 nM, the IC50 [2] was > 10000 nM and the solubility [3] was < 1 µg/mL. The solubility [4] was < 1 µg/mL.

`O=C(Nc1ccc(F)cc1)N1N=C(c2ccncc2)C[C@@H]1c1ccc(F)cc1` gave an IC50 [1] of 320 nM and an IC50 [2] of 7800 nM.

With `COCCOc1ccc(C2(CCO)CC(c3ccccc3)=NN2C(=O)Nc2ccc(F)cc2)cc1` (stereo not given) the IC50 [1] was 60 nM, the IC50 [2] was 6300 nM and the solubility [3] was 8 µg/mL (≈ 16.8 µM). It also gave a solubility [4] of 8 µg/mL (≈ 16.8 µM).

With `CS(=O)(=O)c1ccc(C2CC(c3ccncc3)=NN2C(=O)Nc2ccc(F)cc2)cc1` (stereo not given) the IC50 [1] was 410 nM and the IC50 [2] was > 10000 nM.

In the case of `O=C(Nc1cccc(F)c1)N1N=C(c2ccc(Br)cc2)CC1c1ccc(F)cc1` (stereo not given), the IC50 [1] is reported as 46 nM, the IC50 [2] is reported as > 10000 nM and the IC50 [7] is reported as > 10000 nM.

With `O=C(Nc1ccc(F)cc1)N1N=C(c2ccccc2)CC1c1ccc(F)cc1` (stereo not given) the IC50 [1] was 25 nM, the IC50 [2] was > 10000 nM and the solubility [3] was < 1 µg/mL. The solubility [4] was < 1 µg/mL.

With `CS(=O)(=O)c1ccc(C2(CCO)CC(c3ccccc3)=NN2C(=O)Nc2ccc(F)cc2)cc1` (stereo not given) the IC50 [1] was 420 nM, the IC50 [2] was > 10000 nM and the Papp A→B at 1 µM (MDR1 [8]) was 0.6 ×10⁻⁶ cm/s. It also gave a Papp B→A at 1 µM (MDR1 [9]) of 62 ×10⁻⁶ cm/s and an efflux ratio (MDR1 [10]) of 104.

In the case of `CN(C)CCOc1ccc(C2(CCO)CC(c3ccccc3)=NN2C(=O)Nc2ccc(F)cc2)cc1` (stereo not given), the IC50 [1] is reported as > 5300 nM and the IC50 [2] is reported as > 10000 nM.

`Cc1ccc(C2(CCO)CC(c3ccncc3)=NN2C(=O)Nc2ccc(F)cc2)cc1` (stereo not given) showed an IC50 [1] of 330 nM, an IC50 [2] of 8600 nM and a solubility [3] of 193 µg/mL (≈ 461 µM). It also gave a solubility [4] of 35 µg/mL (≈ 83.6 µM).

With `CCc1ccc(NC(=O)N2N=C(c3ccc(Br)cc3)CC2c2ccc(F)cc2)cc1` (stereo not given) the IC50 [1] was 613 nM and the IC50 [2] was > 10000 nM.

Work on `COc1ccc(C2=NN(C(=O)Nc3ccc(Cl)cc3)[C@](CCO)(c3cccnc3)C2)cc1` yielded an IC50 [1] of 55 nM, an IC50 [2] of 5700 nM and a solubility [3] of 27 µg/mL (≈ 59.9 µM). It also gave a solubility [4] of 14 µg/mL (≈ 31 µM), a Papp A→B at 1 µM (MDR1 [8]) of 5.3 ×10⁻⁶ cm/s and a Papp B→A at 1 µM (MDR1 [9]) of 90 ×10⁻⁶ cm/s. For the same compound, the efflux ratio (MDR1 [10]) was 17.

In the case of `Cc1ccc(C2(CCN(C)C)CC(c3ccccc3)=NN2C(=O)Nc2ccc(F)cc2)cc1` (stereo not given), the IC50 [1] is reported as 240 nM, the IC50 [2] is reported as 2200 nM and the solubility [3] is reported as 42 µg/mL (≈ 94.5 µM). It also gave a solubility [4] of 30 µg/mL (≈ 67.5 µM).

For `COc1ccc(NC(=O)N2N=C(c3ccc(Br)cc3)CC2c2ccc(F)cc2)cc1` (stereo not given), the IC50 [1] was 447 nM, the IC50 [2] was > 10000 nM and the solubility [3] was < 1 µg/mL. The solubility [4] was < 1 µg/mL.

Work on `O=C(Nc1ccc(F)cc1)N1N=C(c2ccncc2)C[C@H]1c1ccc(F)cc1` yielded an IC50 [1] of 21 nM and an IC50 [2] of 5400 nM.

In the case of `O=C(Nc1ccc(F)cc1)N1N=C(c2ccccc2)CC1(CCO)c1ccccc1` (stereo not given), the IC50 [1] is reported as 120 nM and the IC50 [2] is reported as 1940 nM.

`O=C(NCCc1ccccc1)N1N=C(c2ccc(Br)cc2)CC1c1ccc(F)cc1` (stereo not given) gave an IC50 [1] of 420 nM and an IC50 [2] of 1880 nM.

In the case of `O=C(Nc1ccccc1)N1N=C(c2ccc(Br)cc2)CC1c1ccc(F)cc1` (stereo not given), the IC50 [1] is reported as 68 nM, the IC50 [2] is reported as > 10000 nM and the IC50 [7] is reported as > 10000 nM.

For `O=C(Nc1ccccn1)N1N=C(c2ccc(Br)cc2)CC1c1ccc(F)cc1` (stereo not given), the IC50 [1] was 393 nM and the IC50 [2] was 2180 nM.

With `CC(C)c1ccc(CC(=O)N[C@H](C)c2ccc(OCC(F)(F)F)cn2)cc1` [SUVECALTAMIDE] the IC50 [5] was 1.5 nM, the IC50 [1] was 8.2 nM and the IC50 [6] was 1.2 nM.

Work on `CC(C)NC(=O)N1N=C(c2ccc(Br)cc2)CC1c1ccc(F)cc1` (stereo not given) yielded an IC50 [1] of 382 nM and an IC50 [2] of 2360 nM.

For `COc1ccc(C2(CCO)CC(c3cccnc3)=NN2C(=O)Nc2ccc(Br)cc2)cc1` (stereo not given), the IC50 [1] was 140 nM and the IC50 [2] was > 10000 nM.

In the case of `COc1ccc([C@@]2(CCO)CC(c3cccnc3)=NN2C(=O)Nc2ccc(Br)cc2)cc1`, the IC50 [1] is reported as > 10000 nM.
